Calls of active or inactive are those of the source. The calls are words filed in the database; no cut-off is given here.
How the values were obtained:
[1] = Displacement of [3H]methyllycaconitine from chimeric alpha-7nAChR S148A mutant /5HT3A receptor in tsA201 cells; format: cell-based, Homo sapiens
How it was run: (§1)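 tsA-201 cells transiently transfected with 4 µg WT or mutant α7/5-HT3A chimera and assayed 2 days later. Membranes washed twice at 50000g in 50 mM Tris-HCl pH 7.2. Incubated with 0.5 nM [3H]MLA and compound for 2.5 h at room temperature with shaking; nonspecific binding with 5 mM (S)-nicotine. PEI-soaked GF/C filtration, scintillation counting. Ki derived; duplicate, 3–7 experiments.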

tsA201 [2] = test: Displacement of [3H]methyllycaconitine from chimeric alpha-7nAChR Y93A mutant/5HT3A receptor in tsA201 cells; format: cell-based; conditions: Homo sapiens; how it was run: as §1
[3] = Displacement of [3H]methyllycaconitine from chimeric alpha7nAChR K145A mutant/5HT3A receptor in tsA201 cells; format: cell-based, Homo sapiens; how it was run: as §1
[4] = Displacement of [3H]methyllycaconitine from chimeric alpha-7nAChR N107A mutant/5HT3A receptor in tsA201 cells; format: cell-based, Homo sapiens; how it was run: as §1
[5] = molecular target: T1, 5-hydroxytryptamine receptor 3A (Homo sapiens, UniProt P46098); test: Displacement of [3H]GR65630 from human 5HT3A receptor in HEK293 cells; format: cell-based
T1 sequence (P46098 whole entry): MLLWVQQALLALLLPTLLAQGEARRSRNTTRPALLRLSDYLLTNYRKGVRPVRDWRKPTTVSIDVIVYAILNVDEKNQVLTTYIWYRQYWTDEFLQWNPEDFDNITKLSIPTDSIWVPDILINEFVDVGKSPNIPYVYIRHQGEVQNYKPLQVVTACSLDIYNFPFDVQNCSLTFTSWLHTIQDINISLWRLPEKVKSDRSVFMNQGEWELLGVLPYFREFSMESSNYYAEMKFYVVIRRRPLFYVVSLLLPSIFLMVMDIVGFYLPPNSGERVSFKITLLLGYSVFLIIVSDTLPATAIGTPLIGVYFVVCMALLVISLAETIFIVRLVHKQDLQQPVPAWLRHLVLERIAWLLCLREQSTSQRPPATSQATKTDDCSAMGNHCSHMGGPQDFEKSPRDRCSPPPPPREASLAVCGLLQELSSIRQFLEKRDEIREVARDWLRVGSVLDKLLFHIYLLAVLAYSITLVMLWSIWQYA

[6] = molecular target: T2, Neuronal acetylcholine receptor subunit alpha-7 (Homo sapiens, UniProt P36544); test: Displacement of [3H]methyllycaconitine from chimeric alpha7nAChR/5HT3A in tsA201 cells; format: cell-based
Target sequence in this assay (P36544 23-502 limits assumed): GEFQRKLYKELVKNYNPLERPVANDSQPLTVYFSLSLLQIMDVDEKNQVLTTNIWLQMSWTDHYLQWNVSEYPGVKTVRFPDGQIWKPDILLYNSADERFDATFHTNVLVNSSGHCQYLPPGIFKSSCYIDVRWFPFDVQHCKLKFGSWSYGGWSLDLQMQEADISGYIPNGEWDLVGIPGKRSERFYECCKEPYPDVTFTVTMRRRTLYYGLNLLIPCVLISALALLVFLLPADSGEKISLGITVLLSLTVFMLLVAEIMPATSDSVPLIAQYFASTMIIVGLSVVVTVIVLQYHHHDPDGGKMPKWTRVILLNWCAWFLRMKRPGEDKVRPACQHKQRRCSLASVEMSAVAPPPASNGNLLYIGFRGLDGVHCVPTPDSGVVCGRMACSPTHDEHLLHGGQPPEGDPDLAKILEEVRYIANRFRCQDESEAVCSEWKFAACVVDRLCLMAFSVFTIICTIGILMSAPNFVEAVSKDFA

[7] = molecular target: T1, 5-hydroxytryptamine receptor 3A; test: Antagonist activity at human 5HT3A receptor expressed in HEK293 cells by FMP assay; format: functional, cell-based
tsA201 [8] = test: Displacement of [3H]methyllycaconitine from chimeric alpha-7nAChR Y188A mutant/5-HT3A receptor in tsA201 cells; format: cell-based; conditions: Homo sapiens; how it was run: as §1
[9] = Displacement of [3H]methyllycaconitine from chimeric alpha7nAChR R79A mutant/5HT3A receptor R79A mutant in tsA201 cells; format: cell-based, Homo sapiens; how it was run: as §1
tsA201 [10] = test: Displacement of [3H]methyllycaconitine from chimeric alpha-7nAChR W149A mutant/5HT3A receptor in tsA201 cells; format: cell-based; conditions: Homo sapiens; how it was run: as §1
[11] = molecular target: T2, Neuronal acetylcholine receptor subunit alpha-7; test: Displacement of [3H]methyllycaconitine from human alpha-7 in tsA201 cells coexpressed with 5HT3A receptor; format: cell-based
Target sequence in this assay (P36544 whole entry): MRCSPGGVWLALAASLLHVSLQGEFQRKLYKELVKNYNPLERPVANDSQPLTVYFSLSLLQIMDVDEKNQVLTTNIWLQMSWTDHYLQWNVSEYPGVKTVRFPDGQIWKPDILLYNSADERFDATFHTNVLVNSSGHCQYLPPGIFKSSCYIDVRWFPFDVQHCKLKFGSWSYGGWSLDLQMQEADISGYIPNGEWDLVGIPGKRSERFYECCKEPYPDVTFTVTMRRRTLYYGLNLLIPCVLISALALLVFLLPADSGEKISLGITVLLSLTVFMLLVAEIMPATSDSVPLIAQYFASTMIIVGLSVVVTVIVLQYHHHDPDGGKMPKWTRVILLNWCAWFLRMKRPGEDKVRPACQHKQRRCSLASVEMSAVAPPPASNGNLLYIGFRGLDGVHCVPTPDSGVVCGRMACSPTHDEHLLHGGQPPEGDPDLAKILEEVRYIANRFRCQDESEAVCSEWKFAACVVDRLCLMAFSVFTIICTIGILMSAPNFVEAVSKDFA

tsA201 [12] = test: Displacement of [3H]methyllycaconitine from chimeric alpha-7nAChR W149Y mutant/5HT3A receptor W149Y mutant in tsA201 cells; format: cell-based; conditions: Homo sapiens; how it was run: as §1
[13] = Displacement of [3H]methyllycaconitine from chimeric alpha7nAChR W55Y mutant/5HT3A receptor in tsA201 cells; format: cell-based, Homo sapiens; how it was run: as §1
[14] = molecular target: T2, Neuronal acetylcholine receptor subunit alpha-7; test: Displacement of [3H]methyllycaconitine from alpha7 nAChR in tsA201 cells co-expressed with Ric3; format: cell-based
Target sequence in this assay (P36544 whole entry): as above

[15] = Displacement of [3H]methyllycaconitine from chimeric alpha7nAChR Y195A mutant/5HT3A receptor in tsA201 cells; format: cell-based, Homo sapiens; how it was run: as §1
[16] = molecular target: Neuronal acetylcholine receptor; alpha4/beta2 (Rattus norvegicus, UniProt P09483+P12390); test: Displacement of [3H]epibatidine from rat recombinant alpha-4-beta-2 nAChR in HEK293 cell line; format: cell-based; conditions: for pKi: hek293
[17] = molecular target: T3, Glycine receptor subunit alpha-1 (Homo sapiens, UniProt P23415); test: Antagonist activity at human glycine alpha-1 receptor in HEK293 cells by FMP assay; format: functional, cell-based; conditions: for pIC50: hek293
T3 sequence (P23415 whole entry): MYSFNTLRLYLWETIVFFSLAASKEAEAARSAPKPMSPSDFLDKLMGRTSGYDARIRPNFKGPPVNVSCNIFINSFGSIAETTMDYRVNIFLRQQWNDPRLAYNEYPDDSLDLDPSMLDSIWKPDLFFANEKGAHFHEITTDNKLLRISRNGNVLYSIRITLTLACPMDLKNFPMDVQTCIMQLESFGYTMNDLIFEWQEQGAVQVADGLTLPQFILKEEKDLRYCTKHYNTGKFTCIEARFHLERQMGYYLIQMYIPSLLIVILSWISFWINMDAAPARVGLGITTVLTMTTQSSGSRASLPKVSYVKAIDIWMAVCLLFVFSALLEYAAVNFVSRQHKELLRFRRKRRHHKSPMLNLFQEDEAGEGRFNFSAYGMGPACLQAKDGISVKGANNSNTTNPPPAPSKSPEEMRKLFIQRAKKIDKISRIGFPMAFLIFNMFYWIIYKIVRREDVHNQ

[18] = molecular target: Neuronal acetylcholine receptor; alpha4/beta4 (Rattus norvegicus, UniProt P09483+P12392); test: Displacement of [3H]epibatidine from recombinant rat alpha-4-beta-4 nAChr in HEK293 cell line; format: cell-based; conditions: for pKi: hek293
[19] = molecular target: T4, Neuronal acetylcholine receptor; alpha3/beta4 (Rattus norvegicus, UniProt P04757+P12392); test: Antagonist activity at rat alpha3beta4 nAChR expressed in HEK293 cells by FMP assay; format: functional, cell-based, Homo sapiens; conditions: for pIC50: hek293; for IC50: read-out: IC50
[20] = Displacement of [3H]methyllycaconitine from chimeric alpha-7nAChR Y168A mutant/5HT3A receptor in tsA201 cells; format: cell-based, Homo sapiens; how it was run: as §1
[21] = molecular target: T2, Neuronal acetylcholine receptor subunit alpha-7; test: Antagonist activity at human alpha-7 nAChR in tsA201 cells coexpressed with Ric3 by FMP assay; format: functional, cell-based
Target sequence in this assay (P36544 whole entry): as the sequence (P36544 whole entry) above

[22] = Displacement of [3H]methyllycaconitine from chimeric alpha-7nAChR W55A mutant /5HT3A receptor in tsA201 cells; format: cell-based, Homo sapiens; how it was run: as §1
[23] = Displacement of [3H]methyllycaconitine from chimeric alpha-7nAChR D197A mutant/5HT3A receptor in tsA201 cells; format: cell-based, Homo sapiens; how it was run: as §1
[24] = Displacement of [3H]methyllycaconitine from chimeric alpha-7nAChR K145R mutant /5HT3A receptor in tsA201 cells; format: cell-based, Homo sapiens; how it was run: as §1
[25] = molecular target: T4, Neuronal acetylcholine receptor; alpha3/beta4; test: Displacement of [3H]epibatidine from recombinant rat alpha-3-beta-4 nAChr in HEK293 cell line; format: cell-based; conditions: for pKi: hek293
[26] = Displacement of [3H]methyllycaconitine from chimeric alpha-7nAChR S150A mutant/5HT3A receptor in tsA201 cells; format: cell-based, Homo sapiens; how it was run: as §1
tsA201 [27] = test: Displacement of [3H]methyllycaconitine from chimeric alpha-7nAChR W55A/Y195A mutant /5HT3A receptor in tsA201 cells; format: cell-based; conditions: Homo sapiens; how it was run: as §1
cells = format: functional, cell-based; conditions: Homo sapiens, HEK293
[28] = Displacement of [3H]methyllycaconitine from chimeric alpha-7nAChR Y195F mutant/5HT3A receptor in tsA201 cells; format: cell-based, Homo sapiens; how it was run: as §1

T4 sequence (P04757 whole entry): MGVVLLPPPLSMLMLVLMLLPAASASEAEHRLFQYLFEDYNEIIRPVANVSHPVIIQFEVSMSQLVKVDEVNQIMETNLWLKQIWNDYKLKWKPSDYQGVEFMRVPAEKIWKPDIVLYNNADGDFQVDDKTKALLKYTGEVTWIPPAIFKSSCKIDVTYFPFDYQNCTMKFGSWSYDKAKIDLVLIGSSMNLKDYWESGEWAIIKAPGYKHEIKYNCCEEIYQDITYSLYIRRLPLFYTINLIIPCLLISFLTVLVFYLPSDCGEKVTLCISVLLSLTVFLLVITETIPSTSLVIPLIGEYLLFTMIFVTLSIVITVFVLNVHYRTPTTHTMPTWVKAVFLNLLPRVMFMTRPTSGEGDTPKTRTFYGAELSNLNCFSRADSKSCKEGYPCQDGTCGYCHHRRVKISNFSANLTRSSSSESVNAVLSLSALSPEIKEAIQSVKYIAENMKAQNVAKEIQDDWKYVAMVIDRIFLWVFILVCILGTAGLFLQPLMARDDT
T4 sequence (P12392 whole entry): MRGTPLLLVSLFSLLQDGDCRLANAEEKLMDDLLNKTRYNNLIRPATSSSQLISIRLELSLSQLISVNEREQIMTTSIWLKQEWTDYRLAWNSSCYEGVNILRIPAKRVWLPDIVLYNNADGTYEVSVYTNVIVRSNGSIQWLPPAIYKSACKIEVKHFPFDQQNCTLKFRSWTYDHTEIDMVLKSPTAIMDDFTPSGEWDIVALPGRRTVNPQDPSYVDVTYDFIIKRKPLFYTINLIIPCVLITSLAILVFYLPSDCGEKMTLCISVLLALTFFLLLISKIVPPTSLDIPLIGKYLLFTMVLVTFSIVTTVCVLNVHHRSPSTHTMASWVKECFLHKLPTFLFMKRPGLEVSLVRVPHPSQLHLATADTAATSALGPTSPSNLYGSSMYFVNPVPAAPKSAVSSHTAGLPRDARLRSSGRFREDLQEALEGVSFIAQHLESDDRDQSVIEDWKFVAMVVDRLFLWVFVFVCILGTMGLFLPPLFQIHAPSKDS
Sequence of Neuronal acetylcholine receptor; alpha4/beta2 (P09483 whole entry): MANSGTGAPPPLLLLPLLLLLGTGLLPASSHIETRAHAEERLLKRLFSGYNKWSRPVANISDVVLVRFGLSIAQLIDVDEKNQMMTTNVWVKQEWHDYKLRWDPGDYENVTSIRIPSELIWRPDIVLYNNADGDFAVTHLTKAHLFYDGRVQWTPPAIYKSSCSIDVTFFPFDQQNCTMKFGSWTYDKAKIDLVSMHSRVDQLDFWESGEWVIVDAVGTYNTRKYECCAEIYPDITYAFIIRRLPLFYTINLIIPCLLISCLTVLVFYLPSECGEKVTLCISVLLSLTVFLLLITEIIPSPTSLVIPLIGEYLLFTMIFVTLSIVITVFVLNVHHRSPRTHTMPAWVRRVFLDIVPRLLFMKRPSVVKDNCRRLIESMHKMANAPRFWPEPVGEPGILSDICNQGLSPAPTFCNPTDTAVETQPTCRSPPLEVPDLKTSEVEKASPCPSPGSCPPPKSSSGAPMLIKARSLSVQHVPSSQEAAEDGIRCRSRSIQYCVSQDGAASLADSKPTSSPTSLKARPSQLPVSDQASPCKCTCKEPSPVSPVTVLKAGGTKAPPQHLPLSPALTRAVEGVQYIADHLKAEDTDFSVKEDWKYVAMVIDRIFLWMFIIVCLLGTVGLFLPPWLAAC
Sequence of Neuronal acetylcholine receptor; alpha4/beta2 (P12390 whole entry): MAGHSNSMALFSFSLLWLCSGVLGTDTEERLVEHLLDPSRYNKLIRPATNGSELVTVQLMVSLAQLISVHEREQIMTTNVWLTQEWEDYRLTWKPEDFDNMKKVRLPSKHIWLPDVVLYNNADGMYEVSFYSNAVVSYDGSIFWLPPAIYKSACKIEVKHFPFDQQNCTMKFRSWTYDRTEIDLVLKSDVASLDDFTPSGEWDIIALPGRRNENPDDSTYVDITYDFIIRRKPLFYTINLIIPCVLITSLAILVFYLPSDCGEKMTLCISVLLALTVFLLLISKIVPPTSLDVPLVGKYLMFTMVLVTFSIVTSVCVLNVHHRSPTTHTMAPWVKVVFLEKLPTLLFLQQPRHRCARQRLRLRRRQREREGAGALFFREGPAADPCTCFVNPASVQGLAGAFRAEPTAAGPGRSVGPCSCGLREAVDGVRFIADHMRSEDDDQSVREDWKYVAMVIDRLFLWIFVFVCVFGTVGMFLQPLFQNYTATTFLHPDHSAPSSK
Sequence of Neuronal acetylcholine receptor; alpha4/beta4 (P09483 whole entry): as the sequence (P09483 whole entry) above
Sequence of Neuronal acetylcholine receptor; alpha4/beta4 (P12392 whole entry): as the sequence (P12392 whole entry) above

C[N+](C)(C)Cc1c2n(c3ccccc13)Cc1c(C[N+](C)(C)C)c3ccccc3n1C2.[I-].[I-]
Ki [1]: 0.43 µM
pKi [1]: 6.37
Activity (tsA201 [2]): inactive
Ki [3]: 7.2 µM
pKi [3]: 5.14
Ki [4]: 15 µM
pKi [4]: 4.82
Ki [5]: > 100 µM
pKi ([5]; hek293): < 4
Ki [6]: 4.42 µM
pKi [6]: 5.35
pIC50 ([7]; hek293): < 4
IC50 ([7]; read-out: IC50): > 100 µM
Activity (tsA201 [8]): inactive
Ki [9]: 7.6 µM
pKi [9]: 5.12
Activity (tsA201 [10]): inactive
Ki ([11]; read-out: Ki): 2.4 µM
Ki ([11]; read-out: pKi (converted)): 2.51 µM
Activity (tsA201 [12]): inactive
Ki [13]: 2.4 µM
pKi [13]: 5.61
Ki ([14]; read-out: Ki): 1.3 µM
Ki ([14]; read-out: pKi (converted)): 1.26 µM
Ki [15]: 22 µM
pKi [15]: 4.66
Ki [16]: > 100 µM
Ki ([16]; read-out: Ki): > 100 µM
IC50 [17]: > 100 µM
pIC50 [17]: < 4
Ki [18]: > 100 µM
pKi [18]: < 4
pIC50 [19]: < 4
IC50 [19]: > 100 µM
Ki [20]: 5.1 µM
pKi [20]: 5.29
IC50 ([21]; read-out: IC50): 30 µM
IC50 ([21]; read-out: pIC50 (converted)): 100 µM
Ki [22]: 1.1 µM
pKi [22]: 5.94
Ki [23]: 6.3 µM
pKi [23]: 5.2
Ki [24]: 5.2 µM
pKi [24]: 5.28
Ki [25]: > 100 µM
pKi [25]: < 4
Ki [26]: 6 µM
pKi [26]: 5.22
Activity (tsA201 [27]): inactive
IC50 (cells; read-out: IC50): > 100 µM
IC50 (cells; read-out: pIC50 (converted)): > 100 µM
Ki [28]: 8.3 µM
pKi [28]: 5.08

C1=C2CN3CC[C@@H]4[C@@H]5[C@H]([C@@H](OC1)N1c6ccccc6[C@@]67CCN8CC9=CCO[C@H]([C@@H]([C@H]16)[C@H]9C[C@H]87)N5c1ccccc1)[C@H]2C[C@@H]43
Ki [5]: 3.1 µM
IC50 ([7]; read-out: IC50): 11 µM
IC50 ([7]; read-out: pIC50 (converted)): 12.6 µM
Ki ([11]; read-out: Ki): 1.1 µM
Ki ([14]; read-out: Ki): 1.1 µM
Ki ([14]; read-out: pKi (converted)): 1 µM
pKi [16]: < 4
Ki ([16]; read-out: Ki): > 100 µM
IC50 [17]: > 100 µM
pIC50 [17]: < 4
Ki [18]: > 100 µM
pKi [18]: < 4
IC50 [19]: 11 µM
IC50 ([21]; read-out: IC50): 1.6 µM
IC50 ([21]; read-out: pIC50 (converted)): 1.58 µM
Ki [25]: 30 µM
IC50 (cells; read-out: IC50): > 100 µM
IC50 (cells; read-out: pIC50 (converted)): > 100 µM

COc1ccc(C[N+]23CC[C@@H]4[C@@H]5[C@@H]6[C@@H](OCC=C(C2)[C@@H]6C[C@@H]43)N2c3ccccc3[C@@]34CC[N+]6(Cc7ccc(OC)c(OC)c7)CC7=CCO[C@H]([C@@H]([C@H]23)[C@H]7C[C@@H]46)N5c2ccccc2)cc1OC.[Cl-].[Cl-] (stereo partly specified)
Ki [5]: 28 µM
IC50 ([7]; read-out: IC50): 30 µM
Ki ([11]; read-out: Ki): 0.13 µM
Ki ([11]; read-out: pKi (converted)): 0.126 µM
Ki ([14]; read-out: Ki): 0.059 µM
Ki ([14]; read-out: pKi (converted)): 0.0631 µM
pKi [16]: < 4
Ki ([16]; read-out: Ki): > 100 µM
IC50 [17]: > 100 µM
pIC50 [17]: < 4
Ki [18]: > 100 µM
pKi [18]: < 4
pIC50 [19]: < 4
IC50 [19]: > 100 µM
IC50 ([21]; read-out: IC50): 1.3 µM
IC50 ([21]; read-out: pIC50 (converted)): 1.32 µM
Ki [25]: > 100 µM
pKi [25]: < 4
IC50 (cells; read-out: IC50): > 100 µM
IC50 (cells; read-out: pIC50 (converted)): > 100 µM

O=[N+]([O-])c1ccc(C[N+]23CCC4[C@@H]5/C(=C\N6c7ccccc7[C@@]78CC[N+]9(Cc%10ccc([N+](=O)[O-])cc%10)CC%10=CCO[C@H]([C@@H]([C@H]67)[C@H]%10C[C@@H]89)N5c5ccccc5)[C@@H](C[C@@H]42)/C(=C\CO)C3)cc1.[Br-].[Br-] (stereo partly specified)
Ki [5]: 100 µM
IC50 ([7]; read-out: IC50): 30 µM
Ki ([11]; read-out: Ki): 0.11 µM
Ki ([11]; read-out: pKi (converted)): 0.126 µM
Ki ([14]; read-out: Ki): 0.098 µM
Ki ([14]; read-out: pKi (converted)): 0.1 µM
pKi [16]: < 4
Ki ([16]; read-out: Ki): > 100 µM
IC50 [17]: > 100 µM
pIC50 [17]: < 4
Ki [18]: > 100 µM
pKi [18]: < 4
pIC50 [19]: < 4
IC50 [19]: > 100 µM
IC50 ([21]; read-out: IC50): 2.5 µM
IC50 ([21]; read-out: pIC50 (converted)): 2.45 µM
Ki [25]: > 100 µM
pKi [25]: < 4
IC50 (cells; read-out: IC50): > 100 µM
IC50 (cells; read-out: pIC50 (converted)): > 100 µM

From ChEMBL document CHEMBL1148788 (J Med Chem, 2007)
